{"data": "Published values gathered from unrelated publications", "target": "Serine/threonine-protein kinase ULK2 (ULK2, Homo sapiens, UniProt Q8IYT8)", "One construct used (Q8IYT8 1-1036)": "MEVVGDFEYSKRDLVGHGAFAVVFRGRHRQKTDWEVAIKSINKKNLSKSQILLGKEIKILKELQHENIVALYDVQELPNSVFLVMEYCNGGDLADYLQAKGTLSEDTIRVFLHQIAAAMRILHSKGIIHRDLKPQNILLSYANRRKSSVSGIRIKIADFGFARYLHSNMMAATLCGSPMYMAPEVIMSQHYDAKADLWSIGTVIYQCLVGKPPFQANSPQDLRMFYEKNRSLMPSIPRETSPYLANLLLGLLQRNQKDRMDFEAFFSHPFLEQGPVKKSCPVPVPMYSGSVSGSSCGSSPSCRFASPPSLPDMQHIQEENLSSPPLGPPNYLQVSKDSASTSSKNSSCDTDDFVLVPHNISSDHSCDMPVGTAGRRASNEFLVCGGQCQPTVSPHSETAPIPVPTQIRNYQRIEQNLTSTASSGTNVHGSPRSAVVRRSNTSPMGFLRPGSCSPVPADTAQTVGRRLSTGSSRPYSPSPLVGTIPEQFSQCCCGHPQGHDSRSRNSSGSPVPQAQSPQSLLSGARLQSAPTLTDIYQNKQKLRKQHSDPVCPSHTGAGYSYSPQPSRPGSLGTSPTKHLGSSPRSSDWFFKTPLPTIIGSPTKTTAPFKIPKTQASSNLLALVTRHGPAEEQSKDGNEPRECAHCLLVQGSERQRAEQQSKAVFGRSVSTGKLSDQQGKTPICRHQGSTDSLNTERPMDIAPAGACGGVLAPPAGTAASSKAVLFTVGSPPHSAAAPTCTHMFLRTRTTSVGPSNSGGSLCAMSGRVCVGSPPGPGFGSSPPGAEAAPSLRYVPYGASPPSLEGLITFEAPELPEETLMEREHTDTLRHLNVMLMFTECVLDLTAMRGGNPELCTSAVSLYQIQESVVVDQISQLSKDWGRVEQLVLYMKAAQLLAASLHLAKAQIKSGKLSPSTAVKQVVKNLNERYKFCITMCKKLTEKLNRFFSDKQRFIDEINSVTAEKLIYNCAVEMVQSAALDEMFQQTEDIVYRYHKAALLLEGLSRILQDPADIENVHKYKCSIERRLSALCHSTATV", "note": "Lines come from different studies, so protocols differ."}
{"Compound": "CN(C)c1nccc(-c2cnc3ncccn23)n1", "assay": "binding", "conditions": "1 µM", "remaining binding": "74%"}
{"Compound": "CCC(=O)N[C@H]1CC[C@@H](C(=O)N(C)c2ccc(-c3nc4ccccc4o3)cc2)C1", "assay": "cell-free assay, competition with immobilised ligand", "conditions": "1 µM", "remaining binding": "75%"}
{"Compound": "CC1CCCN1c1nccc(-c2cnn3ncccc23)n1 (stereo not shown)", "assay": "binding", "conditions": "1 µM", "remaining binding": "74%"}
{"Compound": "O=C(NCC1CCOCC1)c1n[nH]cc1NC(=O)c1c(F)cccc1F", "assay": "binding, competition with immobilised ligand", "conditions": "1 µM", "remaining binding": "81%"}
{"Compound": "O=C(NCCCN1CCOCC1)c1ccc(Nc2ncc(Cl)c(-c3ccc(Cl)s3)n2)cc1", "assay": "binding, competition with immobilised ligand", "conditions": "1 µM", "remaining binding": "24%"}
{"Compound": "O=C(O)[C@H]1[C@H](Cn2nnc3ccccc3c2=O)CC[C@@H]1C(=O)c1ccc(OCCC2CCOCC2)cc1", "assay": "cell-free assay, competition with immobilised ligand", "conditions": "1 µM", "remaining binding": "100%"}
{"Compound": "COc1ccnn2ncc(-c3ccnc(N(C)C)n3)c12", "assay": "binding", "conditions": "1 µM", "remaining binding": "100%"}
{"Compound": "C[C@@H]1CN(c2ccc3ncc(-c4ccc5[nH]nc(C6CC6)c5c4)n3n2)C[C@H](C)O1", "assay": "binding, competition with immobilised ligand", "conditions": "50 nM", "remaining binding": "92%"}
{"Compound": "N#Cc1ccccc1CSc1nnc2c(n1)[nH]c1ccccc12", "assay": "binding, competition with immobilised ligand", "conditions": "10 µM", "remaining binding": "94%"}
{"Compound": "CN(C)c1nccc(-c2cnn3ncccc23)n1", "assay": "binding", "conditions": "1 µM", "remaining binding": "100%"}
{"Compound": "O=C(NCCCN1CCOCC1)c1ccc(Nc2nccc(-c3cc4ccccc4s3)n2)cc1", "assay": "binding, competition with immobilised ligand", "conditions": "1 µM", "remaining binding": "62%"}
{"Compound": "F[C@@H]1CCN(c2nccc(-c3cnn4ncccc34)n2)C1", "assay": "binding", "conditions": "1 µM", "remaining binding": "100%"}
{"Compound": "CCS(=O)(=O)c1cc2cc(C[C@](O)(CC(C)(C)c3ccc(F)cc3C(N)=O)C(F)(F)F)[nH]c2cn1", "assay": "cell-free assay, competition with immobilised ligand", "conditions": "1 µM", "remaining binding": "100%"}
{"Compound": "C[C@@H]1CCN(c2nccc(-c3cnn4ncccc34)n2)C1", "assay": "binding", "conditions": "1 µM", "remaining binding": "69%"}
{"Compound": "FC(F)(F)c1ccc2c(c1)nc(-c1cccnc1)n2C1CC1", "assay": "cell-free assay, competition with immobilised ligand", "conditions": "1 µM", "remaining binding": "100%"}
{"Compound": "O=C(c1ccc(Nc2ncc(Cl)c(-c3ccc(Cl)s3)n2)cc1)N1CCC(N2CCCC2)CC1", "assay": "binding, competition with immobilised ligand", "conditions": "1 µM", "remaining binding": "31%"}
{"Compound": "O=C(NS(=O)(=O)c1ccc(NCC2CCOCC2)c([N+](=O)[O-])c1)c1ccc(N2CCN(Cc3ccc(C(F)(F)F)cc3-c3ccc(Cl)cc3)CC2)cc1Oc1cnc2[nH]ccc2c1", "assay": "cell-free assay, competition with immobilised ligand", "conditions": "1 µM", "remaining binding": "100%"}
{"Compound": "CCN1CCN(Cc2ccc(C(=O)Nc3ccc(C)c(Oc4ccc5c(c4)CC(=O)N5)c3)cc2C(F)(F)F)CC1", "assay": "binding, competition with immobilised ligand", "conditions": "1 µM", "remaining binding": "100%"}
{"Compound": "COc1cnc(Nc2cccc(S(N)(=O)=O)c2)nc1N1CCN(c2ccccc2)CC1", "assay": "binding, competition with immobilised ligand", "conditions": "1 µM", "remaining binding": "96%"}
{"Compound": "O=C1CCc2cc(Nc3cc(OC4CCOCC4)c([N+](=O)[O-])cc3Cl)ccc2N1", "assay": "cell-free assay, competition with immobilised ligand", "conditions": "1 µM", "remaining binding": "99%"}
{"Compound": "c1cncc(-c2cccc(Nc3nccc(NC4CCCCC4)n3)c2)c1", "assay": "binding, competition with immobilised ligand", "conditions": "10 µM", "remaining binding": "80%"}
{"Compound": "CCOC(=O)c1cc2cc(-c3cc(C(=O)NCc4ccc(C(=O)O)cc4)nn3C)ccc2[nH]1", "assay": "cell-free assay, competition with immobilised ligand", "conditions": "0.1 µM", "remaining binding": "78%"}
{"Compound": "CNC(=O)[C@@H]1CC[C@@H](n2c(-c3ccc4cnccc4c3)nc3ccc(C(=O)NCc4cccc(C(N)=O)c4)cc32)C1", "assay": "binding, competition with immobilised ligand", "conditions": "1 µM", "remaining binding": "100%"}
{"Compound": "NS(=O)(=O)c1cc(NC(=O)C2(c3ccccc3Cl)CC2)ccc1Oc1cccc(Cl)c1", "assay": "cell-free assay, competition with immobilised ligand", "conditions": "1 µM", "remaining binding": "100%"}
{"Compound": "C=CC(=O)N1CCC(C(=O)NCC(=O)N2CCN(c3nc(-c4cnc(N)nc4C(F)F)nc(N4CCOCC4)n3)CC2)CC1", "assay": "binding, competition with immobilised ligand", "conditions": "1 µM", "remaining binding": "96%"}
